ChEMBL document CHEMBL1148981, “A phthalide with in vitro growth inhibitory activity from an oidiodendron strain” (J Nat Prod, 2004)

Assays:
RPMI-8226 = assay: Cytotoxicity against human RPMI8226 cells; format: functional
How it was run: (§1)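 Growth inhibition read as GI50. Lines were run at one of two sites. At Cetek, cells grew in ATCC-recommended media and viability was read as CellTiter Blue resazurin reduction by fluorescence at 530/590. At NCI DTP, cells grew in RPMI 1640 with 5% FBS and 2 mM L-glutamine, and viability was read by TCA fixation and sulforhodamine B total-protein staining.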

[1] = molecular target: T1, RAC-alpha serine/threonine-protein kinase (Homo sapiens, UniProt P31749); assay: Inhibition of sulfhydryl-labeled human recombinant Akt1 expressed in baculovirus by affinity capillary electrophoresis assay
T1 sequence (P31749 whole entry): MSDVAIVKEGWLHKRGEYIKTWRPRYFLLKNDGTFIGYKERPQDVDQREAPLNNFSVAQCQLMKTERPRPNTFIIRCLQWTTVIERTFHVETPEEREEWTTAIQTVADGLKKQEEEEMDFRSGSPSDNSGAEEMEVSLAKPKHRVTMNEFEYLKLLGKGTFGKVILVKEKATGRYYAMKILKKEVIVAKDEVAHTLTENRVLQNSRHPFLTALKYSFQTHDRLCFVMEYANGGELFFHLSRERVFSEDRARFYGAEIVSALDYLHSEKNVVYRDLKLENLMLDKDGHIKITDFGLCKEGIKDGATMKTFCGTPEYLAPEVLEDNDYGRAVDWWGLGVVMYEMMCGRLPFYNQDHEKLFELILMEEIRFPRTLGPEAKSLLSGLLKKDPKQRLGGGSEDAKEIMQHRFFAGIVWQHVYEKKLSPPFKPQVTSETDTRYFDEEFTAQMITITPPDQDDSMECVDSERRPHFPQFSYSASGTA
How it was run: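 Baculovirus-expressed human Akt1 was buffer-exchanged into 30 mM HEPES pH 7.5 with 0.1% Chaps and 150 mM NaCl. It was labeled with Fluorescein-5-EX succinimidyl ester (dye:protein 5:1) for 2 h on ice, quenched with β-mercaptoethanol and stored in 50% glycerol at -20 °C. Compound was titrated against labeled Akt1 by affinity capillary electrophoresis. IC50 is the mean of three experiments with SEM.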

[2] = molecular target: T1, RAC-alpha serine/threonine-protein kinase; assay: Inhibition of sulfhydryl-labeled human recombinant Akt1 expressed in baculovirus assessed as phosphorylation of recombinant Bad protein by Western blotting
How it was run: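 Active recombinant Akt1 (50 nM final) was preincubated 5 min at room temperature with test agent in DMSO (1.4% final) in assay dilution buffer. Soluble Bad (1.2 µM final) and Mg-ATP solution were then added, followed by 30 min at 30 °C with agitation. Read-out was SDS-PAGE, PVDF transfer, anti-phospho-Bad (Ser112) with HRP secondary, chemiluminescence and densitometry. IC50 is the mean of three experiments.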

K562 = assay: Cytotoxicity against human K562 cells; format: functional; how it was run: as §1
NCI-H23 = assay: Cytotoxicity against human NCI-H23 cells; format: functional; how it was run: as §1
EKVX = assay: Cytotoxicity against human EKVX cells; format: functional; how it was run: as §1
SNB-75 = assay: Cytotoxicity against human SNB75 cells; format: functional; how it was run: as §1
U-251 = assay: Cytotoxicity against human U251 cells; format: functional; how it was run: as §1
SK-MEL-28 = assay: Cytotoxicity against human SK-MEL-28 cells; format: functional; how it was run: as §1
M14 = assay: Cytotoxicity against human M14 cells; format: functional; how it was run: as §1
OVCAR-5 = assay: Cytotoxicity against human OVCAR5 cells; format: functional; how it was run: as §1
OVCAR-8 = assay: Cytotoxicity against human OVCAR8 cells; format: functional; how it was run: as §1
OVCAR-3 = assay: Cytotoxicity against human OVCAR-3 cells; format: functional; how it was run: as §1
MDA-MB-435 = assay: Cytotoxicity against human MDA-MB-435 cells; format: functional; how it was run: as §1
BT-549 = assay: Cytotoxicity against human BT549 cells; format: functional; how it was run: as §1
MCF7 = assay: Cytotoxicity against human MCF7 cells; format: functional; how it was run: as §1
U-937 = assay: Cytotoxicity against human U937 cells; format: functional; how it was run: as §1
HepG2 = assay: Cytotoxicity against human HepG2 cells; format: functional; how it was run: as §1
Jurkat = assay: Cytotoxicity against human Jurkat cells; format: functional; how it was run: as §1

Question: Which GI50 (RPMI-8226) does the source give for `CC1OC(=O)c2cc(O)c(O)c(O)c21` (centres undefined) here?
Answer: 67 µM

Question: And the IC50 [1]?
Answer: 19.7 µM

Question: And the IC50 [2]?
Answer: 30.4 µM

Question: And the GI50 (K562)?
Answer: > 100 µM

Question: And the GI50 (NCI-H23)?
Answer: 87 µM

Question: And the GI50 (EKVX)?
Answer: > 100 µM

Question: And the GI50 (SNB-75)?
Answer: 60 µM

Question: And the GI50 (U-251)?
Answer: > 100 µM

Question: What about the GI50 (SK-MEL-28) of the same compound?
Answer: 37 µM

Question: And the GI50 (M14)?
Answer: > 100 µM

Question: What about the GI50 (OVCAR-5) of the same compound?
Answer: 74 µM

Question: What about the GI50 (OVCAR-8) of the same compound?
Answer: 82 µM

Question: What about the GI50 (OVCAR-3) of the same compound?
Answer: > 100 µM

Question: What about the GI50 (MDA-MB-435) of the same compound?
Answer: 85 µM

Question: And the GI50 (BT-549)?
Answer: 24 µM

Question: And the GI50 (MCF7)?
Answer: > 100 µM

Question: What about the GI50 (U-937) of the same compound?
Answer: 60 µM

Question: What about the GI50 (HepG2) of the same compound?
Answer: > 100 µM

Question: What about the GI50 (Jurkat) of the same compound?
Answer: 20 µM
